Source: ChEMBL document CHEMBL4393740, “Preparation and biological evaluation of soluble tetrapeptide epoxyketone proteasome inhibitors” (Bioorg Med Chem, 2019)
Values belong to the compound of their own block, whether it stands above or below them.

How the values were obtained:
[1] = tested on: U-266; assay: Cytotoxicity against human U266B1 cells assessed as cell viability measured after 72 hrs by celltiter96 aqueous cell proliferation assay; assay type: functional, cell-based; conditions: U-266, 72 h
Procedure, shortened: (§1)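 Suspension cells in log phase plated at 5000 (RPMI8226) or 10000 (U266B1) cells per well. Viability read after 72 h by MTS-type CellTiter 96 AQueous One assay on a plate reader. IC50 reported, three repeats.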

[2] = tested on: RPMI-8226; assay: Cytotoxicity against human RPMI8226 cells assessed as cell viability measured after 72 hrs by celltiter96 aqueous cell proliferation assay; assay type: functional, cell-based; conditions: RPMI-8226, 72 h; procedure, shortened: as §1
[3] = molecular target: T1, Proteasome Macropain subunit MB1 (Homo sapiens, UniProt P28074); assay: Inhibition of human chymotrypsin-like activity of 20S proteasome using Suc-LLVY-AMC as substrate pre-incubated for 10 mins followed by substrate addition and measured after 1 hr by spectrofluorimetry
T1 sequence (P28074 whole entry): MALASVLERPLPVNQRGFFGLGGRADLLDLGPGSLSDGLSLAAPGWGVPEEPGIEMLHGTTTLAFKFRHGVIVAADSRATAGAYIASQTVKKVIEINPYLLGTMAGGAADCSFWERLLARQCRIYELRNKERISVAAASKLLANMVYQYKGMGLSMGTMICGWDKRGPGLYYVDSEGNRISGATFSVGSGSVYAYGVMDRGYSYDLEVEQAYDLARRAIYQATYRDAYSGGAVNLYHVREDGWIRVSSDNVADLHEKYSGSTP

[4] = Half life in monkey liver microsomes at 1 uM pre-incubated for 5 mins followed by NADP+ addition and measured up to 20 mins by LC-MS analysis; assay type: ADME, Macaca mulatta, Microsome; conditions: rhesus monkey
[5] = Intrinsic clearance in dog liver microsomes at 1 uM pre-incubated for 5 mins followed by NADP+ addition and measured up to 20 mins by LC-MS analysis; assay type: ADME, Canis lupus familiaris, Microsome; conditions: read-out: CLH
[6] = Half life in human liver microsomes at 1 uM pre-incubated for 5 mins followed by NADP+ addition and measured up to 20 mins by LC-MS analysis; assay type: ADME, Microsome
Procedure, shortened: (§2)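 Mixture held 1 µM compound, 0.5 mg/mL microsomal protein (in-house pooled Balb/c mouse or pooled human), 100 mM Tris-HCl pH 7.4, and an NADPH-generating system (5 mM isocitric acid, 0.2 U/mL isocitric dehydrogenase, 5 mM MgCl2, 1 mM NADP+). Preincubated 5 min at 37 °C, started with NADP+, sampled at 0, 5, 10, 20 min. Quenched with cold acetonitrile containing 1 µM phenytoin internal standard. Compound loss measured by LC-MS/MS. Controls omitted NADPH and/or microsomes.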

[7] = Intrinsic clearance in BALB/c mouse liver microsomes at 1 uM pre-incubated for 5 mins followed by NADP+ addition and measured up to 20 mins by LC-MS analysis; assay type: ADME, Microsome; conditions: read-out: CLH; procedure, shortened: as §2
[8] = Half life in BALB/c mouse liver microsomes at 1 uM pre-incubated for 5 mins followed by NADP+ addition and measured up to 20 mins by LC-MS analysis; assay type: ADME, Microsome; procedure, shortened: as §2
[9] = Intrinsic clearance in monkey liver microsomes at 1 uM pre-incubated for 5 min followed by NADP+ addition and measured up to 20 mins by LC-MS analysis; assay type: ADME, Macaca mulatta, Microsome; conditions: rhesus monkey, read-out: CLH
[10] = molecular target: Voltage-gated inwardly rectifying potassium channel KCNH2 (Homo sapiens, UniProt Q12809); assay: Inhibition of human ERG in HEK293 cells assessed as effect on QT interval; assay type: cell-based
[11] = Half life in dog liver microsomes at 1 uM pre-incubated for 5 mins followed by NADP+ addition and measured up to 20 mins by LC-MS analysis; assay type: ADME, Canis lupus familiaris, Microsome
[12] = Intrinsic clearance in rat liver microsomes at 1 uM pre-incubated for 5 mins followed by NADP+ addition and measured up to 20 mins by LC-MS analysis; assay type: ADME, Microsome; conditions: read-out: CLH
[13] = tested on: ARH-77; assay: Antitumour activity against human ARH77 cells xenografted in nude mouse assessed as tumor growth at 5mg/kg, iv dosed at day 1 ,4, 8 ,11, 15 and 18 for 3 weeks and measured every 2 days by caliper method relative to control; assay type: functional
Procedure, shortened: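 Nude mice given subcutaneous 1 × 10^7 ARH77 cells. Randomized at mean tumour 100-150 mm3 into treatment and control groups, n = 5. Dosed i.v. 5 mg/kg on days 1, 4, 8, 11, 15 and 18 for 3 weeks. Tumours sized by caliper, V = length×width²/2, RTV = Vt/V0. T/C% = mean RTV treated / mean RTV control × 100.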

[14] = Half life in rat liver microsomes at 1 uM pre-incubated for 5 mins followed by NADP+ addition and measured up to 20 mins by LC-MS analysis; assay type: ADME, Microsome
[15] = Intrinsic clearance in human liver microsomes at 1 uM pre-incubated for 5 min followed by NADP+ addition and measured up to 20 mins by LC-MS analysis; assay type: ADME, Microsome; conditions: read-out: CLH; procedure, shortened: as §2

Voltage-gated inwardly rectifying potassium channel KCNH2, sequence (Q12809 whole entry): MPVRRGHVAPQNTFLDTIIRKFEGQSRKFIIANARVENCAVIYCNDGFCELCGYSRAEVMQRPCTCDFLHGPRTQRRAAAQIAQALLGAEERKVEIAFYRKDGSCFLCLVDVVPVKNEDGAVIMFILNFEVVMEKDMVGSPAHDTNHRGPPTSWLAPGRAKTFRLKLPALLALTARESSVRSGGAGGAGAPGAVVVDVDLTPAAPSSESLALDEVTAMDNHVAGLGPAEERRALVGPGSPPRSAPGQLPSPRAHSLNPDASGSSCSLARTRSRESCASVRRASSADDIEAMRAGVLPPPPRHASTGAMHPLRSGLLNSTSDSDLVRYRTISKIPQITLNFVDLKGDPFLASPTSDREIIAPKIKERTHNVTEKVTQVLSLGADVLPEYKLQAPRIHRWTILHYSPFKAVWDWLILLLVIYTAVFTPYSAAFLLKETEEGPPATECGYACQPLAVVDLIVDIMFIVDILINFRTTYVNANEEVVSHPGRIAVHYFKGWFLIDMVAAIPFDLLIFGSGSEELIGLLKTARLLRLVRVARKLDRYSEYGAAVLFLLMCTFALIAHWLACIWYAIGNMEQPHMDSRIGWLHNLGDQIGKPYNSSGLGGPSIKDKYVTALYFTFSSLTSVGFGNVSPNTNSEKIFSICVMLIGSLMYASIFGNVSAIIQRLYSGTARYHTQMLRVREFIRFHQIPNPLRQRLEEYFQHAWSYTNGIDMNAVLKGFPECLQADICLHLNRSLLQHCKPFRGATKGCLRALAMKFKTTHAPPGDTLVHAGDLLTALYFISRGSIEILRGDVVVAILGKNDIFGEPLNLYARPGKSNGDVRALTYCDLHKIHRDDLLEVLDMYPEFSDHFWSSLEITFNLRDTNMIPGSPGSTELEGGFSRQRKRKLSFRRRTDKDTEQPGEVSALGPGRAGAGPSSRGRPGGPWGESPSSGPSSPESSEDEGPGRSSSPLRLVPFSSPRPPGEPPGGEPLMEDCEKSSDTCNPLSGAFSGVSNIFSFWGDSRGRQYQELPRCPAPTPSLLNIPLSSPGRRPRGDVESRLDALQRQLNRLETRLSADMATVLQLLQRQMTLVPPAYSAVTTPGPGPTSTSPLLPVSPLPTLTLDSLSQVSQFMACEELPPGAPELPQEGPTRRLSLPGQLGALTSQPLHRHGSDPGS

Compound: CC(C)C[C@H](NC(=O)[C@H](CCc1ccccc1)NC(=O)CN1CCOCC1)C(=O)N[C@@H](Cc1ccccc1)C(=O)N[C@@H](CC(C)C)C(=O)[C@@]1(C)CO1 [CARFILZOMIB]
half-life at 1 µM [4]: < 60 s
IC50 [1]: 0.0357 µM
IC50 [2]: 0.0391 µM
microsomal CLint at 1 µM [5]: 5670 µL/min/mg
half-life at 1 µM [6]: 17.2 s
microsomal CLint at 1 µM [7]: 4100 µL/min/mg
half-life at 1 µM [8]: 20.4 s
microsomal CLint at 1 µM [9]: > 1390 µL/min/mg
IC50 [10]: 92.1 µM
half-life at 1 µM [11]: 14.6 s
microsomal CLint at 1 µM [12]: 2230 µL/min/mg
T/C [13]: 34.6%
half-life at 1 µM [14]: 37.2 s
microsomal CLint at 1 µM [15]: 4850 µL/min/mg

Compound: CC[C@H](NC(=O)[C@H](CC(C)C)NC(=O)[C@H](CCc1ccccc1)NC(=O)CN1CCOCC1)C(=O)N[C@@H](CC(C)C)C(=O)[C@@]1(C)CO1
IC50 ([3]; read-out: IC50): 0.0982 µM

Compound: CC(C)C[C@H](NC(=O)[C@H](CCc1ccccc1)NC(=O)CN1CCOCC1)C(=O)N[C@@H](Cc1ccccc1)C(=O)N[C@@H](CCc1ccccc1)C(=O)[C@@]1(C)CO1
IC50 ([3]; read-out: IC50): 0.729 µM

Compound: COC[C@H](NC(=O)c1cc(C)on1)C(=O)NCC(=O)N[C@@H](Cc1ccccc1)C(=O)N[C@@H](CC(C)C)C(=O)[C@@]1(C)CO1
IC50 [3]: Not Active

Compound: CC[C@H](NC(=O)[C@H](Cc1ccccc1)NC(=O)[C@H](CC(C)C)NC(=O)[C@H](CCc1ccccc1)NC(=O)CN1CCOCC1)C(=O)[C@@]1(C)CO1
IC50 ([3]; read-out: IC50): 0.0771 µM

Compound: COC[C@H](NC(=O)[C@H](CCc1ccccc1)NC(=O)c1cc(C)on1)C(=O)N[C@@H](Cc1ccccc1)C(=O)N[C@@H](CC(C)C)C(=O)[C@@]1(C)CO1
IC50 ([3]; read-out: IC50): 0.0509 µM

Compound: CC(C)C[C@H](NC(=O)[C@H](Cc1cscn1)NC(=O)CO)C(=O)N[C@@H](Cc1ccccc1)C(=O)N[C@@H](CC(C)C)C(=O)[C@@]1(C)CO1
IC50 ([3]; read-out: IC50): 0.0521 µM

Compound: Cc1cc(C(=O)N[C@@H](CCc2ccccc2)C(=O)N[C@H](C(=O)N[C@@H](Cc2ccccc2)C(=O)N[C@@H](CC(C)C)C(=O)[C@@]2(C)CO2)[C@@H](C)O)no1
IC50 ([3]; read-out: IC50): 0.0483 µM

The remaining compounds from weak to strong by IC50 ([3]; read-out: IC50), led by results:

IC50 ([3]; read-out: IC50): 0.0449 µM
Compound: CC(C)C[C@H](NC(=O)[C@H](Cc1ccsc1)NC(=O)CN1CCOCC1)C(=O)N[C@@H](Cc1ccccc1)C(=O)N[C@@H](CC(C)C)C(=O)[C@@]1(C)CO1
IC50 [1]: 0.0238 µM
IC50 [2]: 0.0346 µM

IC50 ([3]; read-out: IC50): 0.0415 µM
Compound: Cc1cc(C(=O)N[C@@H](CC(C)C)C(=O)N[C@@H](CC(C)C)C(=O)N[C@@H](Cc2ccccc2)C(=O)N[C@@H](CC(C)C)C(=O)[C@@]2(C)CO2)no1

IC50 ([3]; read-out: IC50): 0.0368 µM
Compound: CC[C@H](NC(=O)[C@H](CCc1ccccc1)NC(=O)c1cc(C)on1)C(=O)N[C@@H](Cc1ccccc1)C(=O)N[C@@H](CC(C)C)C(=O)[C@@]1(C)CO1
IC50 [1]: 0.0455 µM
IC50 [2]: 0.047 µM

IC50 ([3]; read-out: IC50): 0.0366 µM
Compound: Cc1cc(C(=O)N[C@@H](CCc2ccccc2)C(=O)N[C@@H](CC2CCCC2)C(=O)N[C@@H](Cc2ccccc2)C(=O)N[C@@H](CC(C)C)C(=O)[C@@]2(C)CO2)no1

IC50 ([3]; read-out: IC50): 0.0341 µM
Compound: CC(C)C[C@H](NC(=O)[C@H](Cc1cc2ccccc2s1)NC(=O)CN1CCOCC1)C(=O)N[C@@H](Cc1ccccc1)C(=O)N[C@@H](CC(C)C)C(=O)[C@@]1(C)CO1
IC50 [1]: 0.0332 µM
IC50 [2]: 0.0538 µM

IC50 ([3]; read-out: IC50): 0.0306 µM
Compound: COC[C@H](NC(=O)c1cc(C)on1)C(=O)N[C@@H](CC(C)C)C(=O)N[C@@H](Cc1ccccc1)C(=O)N[C@@H](CC(C)C)C(=O)[C@@]1(C)CO1

IC50 ([3]; read-out: IC50): 0.0268 µM
Compound: CC(C)C[C@H](NC(=O)[C@H](CCc1ccccc1)NC(=O)CN1CCOCC1)C(=O)N[C@@H](Cc1cscn1)C(=O)N[C@@H](CC(C)C)C(=O)[C@@]1(C)CO1
IC50 [1]: 0.0565 µM
IC50 [2]: 0.0769 µM

IC50 ([3]; read-out: IC50): 0.0255 µM
Compound: Cc1cc(C(=O)N[C@@H](Cc2cc3ccccc3[nH]2)C(=O)N[C@@H](CC(C)C)C(=O)N[C@@H](Cc2ccccc2)C(=O)N[C@@H](CC(C)C)C(=O)[C@@]2(C)CO2)no1
